Measured values taken from ChEMBL document CHEMBL4680154, “The optimization of xanthine derivatives leading to HBK001 hydrochloride as a potent dual ligand targeting DPP-IV and GPR119” (Eur J Med Chem, 2020).
pEC50: −log10 of the molar value.

biological target: T1, Glucose-dependent insulinotropic receptor (Homo sapiens) (UniProt Q8TDV5); experiment: Agonist activity at CREB-LBD and Gal4-DBD fused recombinant human GPR119 expressed in HEK293 cells at 1 uM by firefly luciferase assay relative to AR231453; type: functional, cell-based; details: filed as agonist
T1 sequence (whole entry): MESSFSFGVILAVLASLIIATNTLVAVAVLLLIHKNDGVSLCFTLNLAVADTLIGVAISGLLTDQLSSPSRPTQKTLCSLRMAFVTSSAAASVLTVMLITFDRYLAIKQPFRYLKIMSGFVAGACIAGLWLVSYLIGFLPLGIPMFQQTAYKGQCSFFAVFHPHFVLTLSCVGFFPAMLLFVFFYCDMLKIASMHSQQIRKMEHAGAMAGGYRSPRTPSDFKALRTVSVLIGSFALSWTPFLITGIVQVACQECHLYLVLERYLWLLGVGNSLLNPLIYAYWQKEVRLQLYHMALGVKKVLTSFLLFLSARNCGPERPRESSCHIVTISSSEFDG
How it was run: (§1)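 HEK293 cells transiently transfected with human GPR119, a Gal4-DBD/CREB-LBD fusion and a Gal4 UAS-driven luciferase reporter, then treated with compound (DMSO vehicle). Firefly luciferase luminescence read. Activation fold = compound/vehicle, expressed as percent of the AR231453 activation fold. EC50 obtained by curve fitting.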

Question: Which Activity does the source give for `CC#CCn1c(N2CCC[C@@H](N)C2)nc2c1c(=O)n(CCCN1CCC(c3ncc(-c4ccccc4)o3)CC1)c(=O)n2C` here?
Answer: 80%

Question: For `CC#CCn1c(N2CCC[C@@H](N)C2)nc2c1c(=O)n(CCCN1CCN(c3nc(-c4ccccc4)ns3)CC1)c(=O)n2C`, which Activity is on record?
Answer: 81%

Question: `CC#CCn1c(N2CCC[C@@H](N)C2)nc2c1c(=O)n(CCCN1CCC(c3nnnn3-c3ccccc3)CC1)c(=O)n2C` was tested. Which Activity did it give?
Answer: 53%

Question: For `CC#CCn1c(N2CCC[C@@H](N)C2)nc2c1c(=O)n(CCCN1CCN(c3ncc(C)cn3)CC1)c(=O)n2C`, which Activity is on record?
Answer: 60%

Question: How did the Activity turn out when `CC#CCn1c(N2CCC[C@@H](N)C2)nc2c1c(=O)n(CCCN1CCN(c3ncc(CC)cn3)CC1)c(=O)n2C` was run?
Answer: 85%

Question: `CC#CCn1c(N2CCC[C@@H](N)C2)nc2c1c(=O)n(CCCN1CCN(c3ncc(C(F)(F)F)cn3)CC1)c(=O)n2C` was tested. Which Activity did it give?
Answer: 90%

Question: How did the Activity turn out when `CC#CCn1c(N2CCC[C@@H](N)C2)nc2c1c(=O)n(CCCN1CCN(c3ncc(OC)cn3)CC1)c(=O)n2C` was run?
Answer: 79%

Question: `CC#CCn1c(N2CCC[C@@H](N)C2)nc2c1c(=O)n(CCCN1CCC(c3nc(-c4ccccc4)no3)CC1)c(=O)n2C` was tested. Which Activity did it give?
Answer: 55%

Question: How did the Activity turn out when `CC#CCn1c(N2CCC[C@@H](N)C2)nc2c1c(=O)n(CCCN1CCC(c3cc(-c4ccccc4)on3)CC1)c(=O)n2C` was run?
Answer: 49%

Question: How did the Activity turn out when `CC#CCn1c(N2CCC[C@@H](N)C2)nc2c1c(=O)n(CCCN1CCN(c3cc(C)nn3-c3ccccc3)CC1)c(=O)n2C` was run?
Answer: 42%

tested on: Mus musculus; experiment: Antidiabetic activity in ICR mouse assessed as reduction in blood glucose AUC at 10 mg/kg, po administered as single dose followed by glucose challenge measured upto 120 mins by OGTT relative to control; type: functional; design: scale not given: the % may be the effect or the level left; details: time min <=120
How it was run: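 ICR mice were fasted overnight and dosed by oral gavage, with distilled water as vehicle, before an oral glucose load of 2 g/kg. Tail-tip blood was sampled at 0, 30, 60 and 120 min and glucose measured by the glucose oxidase method. AUC was compared with the vehicle group. n = 10 per group, mean ± SEM.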

Question: For `N[C@@H](CC(=O)N1CCn2c(nnc2C(F)(F)F)C1)Cc1cc(F)c(F)cc1F` [SITAGLIPTIN], which Activity is on record?
Answer: 27.3%

Question: With `COc1c(Nc2ccc(S(C)(=O)=O)nc2C)ncnc1OC1CCN(C(=O)OC(C)C)CC1` [ADP-597] as the molecule, how does the Activity read?
Answer: 19.9%

biological target: T2, Glucose-dependent insulinotropic receptor (Homo sapiens, UniProt Q8TDV5); experiment: Agonist activity at CREB-LBD and Gal4-DBD fused recombinant human GPR119 expressed in HEK293 cells by firefly luciferase assay; type: functional, cell-based; details: not given; how it was run: as §1
T2 sequence (Q8TDV5 whole entry): T1 sequence (whole entry)

Question: `CC#CCn1c(N2CCC[C@@H](N)C2)nc2c1c(=O)n(CCCN1CCC(c3ncc(-c4ccccc4)o3)CC1)c(=O)n2C` was tested. Which pEC50 did it give?
Answer: 6.08

Question: `CC#CCn1c(N2CCC[C@@H](N)C2)nc2c1c(=O)n(CCCN1CCN(c3nc(-c4ccccc4)ns3)CC1)c(=O)n2C` was tested. Which pEC50 did it give?
Answer: 5.71

Question: With `CC#CCn1c(N2CCC[C@@H](N)C2)nc2c1c(=O)n(CCCN1CCN(c3ncc(C)cn3)CC1)c(=O)n2C` as the molecule, how does the pEC50 read?
Answer: 5.59

Question: `CC#CCn1c(N2CCC[C@@H](N)C2)nc2c1c(=O)n(CCCN1CCN(c3ncc(CC)cn3)CC1)c(=O)n2C` was tested. Which pEC50 did it give?
Answer: 5.40

Question: How did the pEC50 turn out when `CC#CCn1c(N2CCC[C@@H](N)C2)nc2c1c(=O)n(CCCN1CCN(c3ncc(C(F)(F)F)cn3)CC1)c(=O)n2C` was run?
Answer: 5.40

Question: `CC#CCn1c(N2CCC[C@@H](N)C2)nc2c1c(=O)n(CCCN1CCN(c3ncc(OC)cn3)CC1)c(=O)n2C` was tested. Which pEC50 did it give?
Answer: 5.65

biological target: DPP8/9 (Homo sapiens, UniProt Q6V1X1+Q86TI2); experiment: Inhibition of recombinant human DPP8/9 expressed in Rosetta cells at 10 uM using Gly-Pro-p-nitroanilide as substrate incubated for 1 hr relative to control; details: probe Gly-Pro-p-nitroanilide

Question: `CC#CCn1c(N2CCC[C@@H](N)C2)nc2c1c(=O)n(CCCN1CCC(c3ncc(-c4ccccc4)o3)CC1)c(=O)n2C` was tested. Which inhibition at 1 h, 10 µM did it give?
Answer: 3.3%

Question: `CC#CCn1c(N2CCC[C@@H](N)C2)nc2c1c(=O)n(CCCN1CCN(c3nc(-c4ccccc4)ns3)CC1)c(=O)n2C` was tested. Which inhibition at 1 h, 10 µM did it give?
Answer: 1.6%

Question: Which inhibition at 1 h, 10 µM does the source give for `CC#CCn1c(N2CCC[C@@H](N)C2)nc2c1c(=O)n(CCCN1CCC(c3nnnn3-c3ccccc3)CC1)c(=O)n2C` here?
Answer: 4.6%

Question: With `CC#CCn1c(N2CCC[C@@H](N)C2)nc2c1c(=O)n(CCCN1CCC(c3cc(-c4ccccc4)on3)CC1)c(=O)n2C` as the molecule, how does the inhibition at 1 h, 10 µM read?
Answer: 3.3%

Question: How did the inhibition at 1 h, 10 µM turn out when `CC#CCn1c(N2CCC[C@@H](N)C2)nc2c1c(=O)n(CCCN1CCN(c3cc(C)nn3-c3ccccc3)CC1)c(=O)n2C` was run?
Answer: 15.4%
